Results taken from PMC3008344 (Molecular nutrition & food research, 2009).

Legend:
[1] = system: MDA-MB-231-GFP human breast cancer cells; test: Visible lung metastases counted at sacrifice; format: in vivo, Nu/Nu female BALB/c mice; settings: 500 mg/kg diet each, control 70%
[2] = system: MDA-MB-231-GFP tumor tissue; test: Tumor immunohistochemistry: TUNEL apoptosis; format: in vivo, Nu/Nu female BALB/c mice; settings: tumor tissue from 5 mice/group, 500 mg/kg diet
Summary of the method: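 Xenografts came from female Nu/Nu BALB/c mice carrying s.c. MDA-MB-231-GFP tumours in matrigel. From ~25 mm3, mice were fed for 24 days a tocopherol-stripped AIN-76A basal diet (33 IU all-rac-α-tocopherol acetate/kg) with or without 500 mg/kg test vitamin E form. TUNEL (ApopTag) staining was done on deparaffinised 5 μm sections of formalin-fixed tumours. Brown nuclei were scored in 15 fields (400×) per tumour, 5 mice/group; Mann-Whitney test.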

[3] = system: MDA-MB-231-GFP tumor tissue; test: Tumor immunohistochemistry: Ki-67 proliferation; format: in vivo, Nu/Nu female BALB/c mice; settings: tumor tissue from 5 mice/group, 500 mg/kg diet
Summary of the method: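 Female Nu/Nu BALB/c mice (6 weeks) received 2 × 10^6 MDA-MB-231-GFP cells s.c. (inguinal) in 50% matrigel. At ~25 mm3 they were randomised (10/group) to tocopherol-stripped AIN-76A diet with 33 IU all-rac-α-tocopherol acetate/kg, ± test form at 500 mg/kg, for 24 days. Formalin-fixed tumours were cut into 5 μm sections and stained for Ki-67. Positive cells were counted in 5 fields (400×) per tumour, 5 mice/group; Mann-Whitney test.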

[4] = system: MDA-MB-231-GFP human breast cancer cells; test: Colony formation assay; format: cell-based; settings: for Effect on colony formation: MDA-MB-231-GFP cells, 10 days, 10–40 μM range tested; for IC50: Homo sapiens, 240 h, read-out: IC50 for inhibition of colony formation
Summary of the method: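 MDA-MB-231-GFP cells were seeded at 1000 per 100 mm plate in 2% FBS medium and grown 3 days to form small colonies. They were then treated 10 days with test compound at 10–40 μM (positive control 5–15 μM) or DMSO/ethanol (1:4) vehicle. Colonies were methanol-fixed, stained with 0.1% methylene blue and counted by image analysis. Survival (%) = colonies treated/control × 100. IC50 came from survival curves; mean ± SD, ≥2 experiments.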

DR5 = test: Western blot of DR5 protein expression; format: cell-based, human; settings: MDA-MB-231-GFP cells; for DR5 protein expression: 5 days
Survivin = test: Western blot of Survivin protein expression; format: cell-based, human; settings: MDA-MB-231-GFP cells; for Survivin protein expression: 5 days
Summary of the method: (§1)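 Whole-cell extracts came from the same 5-day-treated MDA-MB-231-GFP samples (2% FBS) used for annexin V analysis. Blots were incubated overnight at 4°C with primary antibody in 0.1% BSA/TBST against PARP (cleavage), Survivin, DR5 or GAPDH. After TBST washes they were probed with HRP-conjugated secondary antibody.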

PARP = test: Western blot of PARP cleavage; format: cell-based, human; settings: MDA-MB-231-GFP cells; for PARP cleavage: 5 days
Summary of the method: as §1

[5] = system: BALB/c 66cl-4-GFP mouse mammary cancer cells; settings: formulated in liposomes, oral gavage, BALB/c 66cl-4-GFP cells; cited from earlier work
[6] = system: human MDA-MB-231 breast cancer cells; settings: supplemented in the diet, MDA-MB-231 cells; cited from earlier work
[7] = system: MDA-MB-231-GFP human breast cancer cells; test: Annexin V-PE apoptosis assay; format: cell-based; settings: MDA-MB-231-GFP cells; for Induction of apoptosis (annexin V-PE positive cells): 5 day treatments

Structure (SMILES): Cc1c(C)c2c(c(C)c1O)CCC(C)(CCCC(C)CCCC(C)CCCC(C)C)O2 (racemic) [all-rac-αT, all-racemic-α-tocopherol]
- Incidence of visible lung metastases [1]: 30%
- Increase of TUNEL positive cells in tumor in comparison to control group [2]: 2.1 fold
- Decrease of Ki-67 positive cells in tumor in comparison to control group [3]: 23%
- Effect on colony formation [4]: no inhibitory effect
- DR5 protein expression (DR5): induced an increase in DR5 protein expression
- Survivin protein expression (Survivin): did not downregulate Survivin
- PARP cleavage (PARP): did not cause cleavage of PARP
- Tumor growth in syngeneic mouse model [5]: suppressed tumor growth
- Tumor burden in xenograft model [6]: reduced tumor burden

Structure (SMILES): Cc1c(O)cc2c(c1C)O[C@](C)(CCC[C@H](C)CCC[C@H](C)CCCC(C)C)CC2 [γT, RRR-γ-tocopherol]
- Incidence of visible lung metastases [1]: 30%
- Increase of TUNEL positive cells in tumor in comparison to control group [2]: 1.9 fold
- Decrease of Ki-67 positive cells in tumor in comparison to control group [3]: no significant difference
- IC50 [4]: 11.8 µM
- Induction of apoptosis (annexin V-PE positive cells) [7]: induced dose-dependent apoptosis
- DR5 protein expression (DR5): upregulation of pro-apoptotic death receptor DR5
- Survivin protein expression (Survivin): downregulation of anti-apoptotic Survivin
- PARP cleavage (PARP): PARP cleavage
- Tumor growth in syngeneic mouse model [5]: suppressed tumor growth

Structure (SMILES): Cc1c(C)c2c(c(C)c1O)CC[C@@](C)(CCC[C@H](C)CCC[C@H](C)CCCC(C)C)O2 [αT, RRR-α-tocopherol]
- Incidence of visible lung metastases [1]: 60%
- Increase of TUNEL positive cells in tumor in comparison to control group [2]: but not in the αT or αT + γT groups
- Decrease of Ki-67 positive cells in tumor in comparison to control group [3]: but not αT or αT + γT groups
- Effect on colony formation [4]: no inhibitory effect
- Block of α-TEA-induced apoptosis by αT ([7]; 10 μM αT plus 10 μM α-TEA, 5 days): 70%
- Block of γT-induced apoptosis by αT ([7]; 10 μM αT plus 40 μM γT, 5 days): 60%
- Effect of αT co-treatment on γT- and α-TEA-induced upregulation of DR5 (DR5): blocked
- DR5 protein expression (DR5): induced an increase in DR5 protein expression
- Effect of αT co-treatment on γT- and α-TEA-induced downregulation of Survivin (Survivin): blocked
- Survivin protein expression (Survivin): did not downregulate Survivin
- Effect of αT co-treatment on γT- and α-TEA-induced cleavage of PARP (PARP): blocked
- PARP cleavage (PARP): did not cause cleavage of PARP

Structure (SMILES): Cc1c(C)c2c(c(C)c1OCC(=O)O)CC[C@@](C)(CCC[C@H](C)CCC[C@H](C)CCCC(C)C)O2 [α-TEA, RRR-α-tocopherol ether-linked acetic acid analog]
- Incidence of visible lung metastases [1]: 30%
- Increase of TUNEL positive cells in tumor in comparison to control group [2]: 2.1 fold
- Decrease of Ki-67 positive cells in tumor in comparison to control group [3]: 39%
- IC50 [4]: 4.8 µM
- Induction of apoptosis (annexin V-PE positive cells) [7]: induced dose-dependent apoptosis
- DR5 protein expression (DR5): upregulation of pro-apoptotic death receptor DR5
- Survivin protein expression (Survivin): downregulation of anti-apoptotic Survivin
- PARP cleavage (PARP): PARP cleavage
- Tumor growth in syngeneic mouse model [5]: suppressed tumor growth
